This is an account of results in publication PMC11913021 (Journal of Medicinal Chemistry, 2024).

Where “and” joins values, the source holds several entries; their conditions need not be identical. Identical values can stand only once.

The subject of one data set is LLC lung cancer cells. Nature of the data set: LLC tumor model in immune-deficient nude mice. It is filed as in vivo, mouse. To be noted: immune-deficient nude mice injected with LLC cells.
In a further data set the test system is KRAS. Kind of data set: RAS activation assay in KRAS-transfected cells. It is filed as cell-based. An outline of the steps:
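Cells treated with test compound for 24 h and lysed with protease inhibitor, then spun at 13,000 rpm for 10 min at 4 °C. Lysate (800 μg) was incubated overnight at 4 °C with GST-Raf1-RBD beads and washed three times. Bound RAS-GTP was eluted in SDS buffer, heated at 100 °C for 5 min, and immunoblotted for RAS.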

For the next data set, the system named is HCT116 cells. Nature of the data set: WST-1 cell viability assay, HCT116. The format is cell-based. To be noted: read-out: IC50 of viability; HCT116, WST-1, 48 h. Summed up:
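Cells grown in DMEM or RPMI 1640 with 10% FBS and 1% penicillin/streptomycin at 37 °C, 5% CO2. Seeded at 5 × 10^3 cells/well and held 24 h at 37 °C, then exposed to test compound for 48 h. WST-1 absorbance was read at 450 nm, in triplicate. IC50 was taken as the concentration giving 50% growth inhibition versus control.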

For another data set, the system named is PLD. Nature of the data set: PLD activity inhibition in A549 cells. Particulars: read-out: IC50 for PLD inhibition. The format is cell-based.
Data set [1] can be described thus: Body weight of normal C57BL/6 mice without cancer cells. The format is in vivo, mouse. To be noted: oral, C57BL/6 without cancer cells, vs untreated.

With “N-(3,5-Bis(trifluoromethyl)phenyl)-3-(1H-indol-3-yl)propanamide [3r]”, the tumor formation result in the data set on LLC lung cancer cells is reported as “significantly suppressed”. In addition, in the data set with KRAS, the KRAS activation entry is “inhibited”. For the same substance, the IC50 with HCT116 cells was 29 µM and 29.1 µM; in the data set with PLD, 1.97 µM. For the same substance, the “weight of the normal mice” value in data set [1] is reported as “no effect”.
